Data from the M2OR odorant receptor database.

Tests used:
Settings in all cases: stereoisomer not certain
[1] = target: T1, Or1m1 (Mus musculus) (UniProt Q8VFM9)
T1 sequence (whole entry): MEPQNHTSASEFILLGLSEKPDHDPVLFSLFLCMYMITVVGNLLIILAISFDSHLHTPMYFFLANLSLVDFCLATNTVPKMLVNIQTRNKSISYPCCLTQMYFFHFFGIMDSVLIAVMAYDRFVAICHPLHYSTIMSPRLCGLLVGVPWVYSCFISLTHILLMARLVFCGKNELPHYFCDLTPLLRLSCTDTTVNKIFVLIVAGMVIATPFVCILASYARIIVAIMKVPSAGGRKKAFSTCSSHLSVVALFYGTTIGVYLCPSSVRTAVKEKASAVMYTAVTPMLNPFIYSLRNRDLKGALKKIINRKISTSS
Method in brief: (§1)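 Each receptor–molecule pair is labelled responsive or non-responsive (inactive) according to whether the original authors judged the measured signal statistically different from baseline. The data were taken from the main text and supplementary material of published papers and checked for typos and inconsistencies. Assay methods differed by source, with transient luciferase assays in mammalian cell lines being common.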

[2] = target: T2, Or2c1 (Mus musculus) (UniProt P23275)
T2 sequence (whole entry): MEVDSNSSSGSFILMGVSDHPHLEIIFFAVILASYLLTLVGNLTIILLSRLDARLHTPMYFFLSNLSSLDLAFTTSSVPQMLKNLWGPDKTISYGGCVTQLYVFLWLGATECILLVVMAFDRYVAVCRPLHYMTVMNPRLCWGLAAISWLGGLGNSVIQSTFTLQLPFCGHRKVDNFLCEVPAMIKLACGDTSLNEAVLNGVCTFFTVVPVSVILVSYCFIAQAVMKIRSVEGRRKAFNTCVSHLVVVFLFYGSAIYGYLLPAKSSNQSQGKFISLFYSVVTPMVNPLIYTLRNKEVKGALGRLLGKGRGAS
Method in brief: as §1

[3] = target: T3, Or5ar1 (Mus musculus) (UniProt Q8VGS3)
T3 sequence (whole entry): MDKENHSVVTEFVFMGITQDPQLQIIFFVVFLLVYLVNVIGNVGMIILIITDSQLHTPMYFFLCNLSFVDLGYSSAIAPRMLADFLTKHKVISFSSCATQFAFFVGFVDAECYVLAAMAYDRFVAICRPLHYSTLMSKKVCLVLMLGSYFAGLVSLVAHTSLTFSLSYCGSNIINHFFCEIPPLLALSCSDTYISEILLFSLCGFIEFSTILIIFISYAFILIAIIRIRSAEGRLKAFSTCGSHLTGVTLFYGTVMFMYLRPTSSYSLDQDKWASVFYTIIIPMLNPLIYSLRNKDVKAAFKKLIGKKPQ
Method in brief: as §1
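Note: active if original authors judged signal statistically different from baseline.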

Row | Structure (SMILES) | odorant receptor agonist call [1] | odorant receptor agonist call [2] | odorant receptor agonist call [3]
1 | C=C(C)C1CCC(C)C(=O)C1 (stereo not drawn) | inactive | inactive | inactive
2 | CC(=O)OCc1ccccc1 | inactive | inactive | inactive
3 | CCCCCCCCCCO | inactive | inactive | inactive
4 | CC(=O)C=CC1=C(C)CCCC1(C)C | inactive |  | inactive
5 | COc1ccccc1 | inactive |  | inactive
6 | CCN(CC)CC | inactive |  | inactive
7 | CC(C)CS | inactive |  | inactive
8 | CCCC=O | inactive |  | inactive
9 | CCc1occc(=O)c1O | inactive |  | inactive
10 | C1CCOCC1 | inactive |  | inactive
11 | c1ccc2ncccc2c1 | inactive |  | inactive
12 | CCCCCCCCCC=CC=O | inactive |  | inactive
13 | C=CC(=C)CCC=C(C)CCC=C(C)C | inactive |  | inactive
14 | CCCCCCCCC=CC=O | inactive |  | inactive
15 | CCCCCOC(=O)CCC | inactive |  | inactive
16 | Cc1c(C)c(C)c(C=O)c(C)c1C | inactive |  | inactive
17 | CC(C)CCN | inactive |  | inactive
18 | C=C1C2CCC(C2)C1(C)C (stereo not drawn) | inactive |  | inactive
19 | CCCCCCC(=O)OCCCC | inactive |  | inactive
20 | C=CC(=C)CCC=C(C)C | inactive |  | inactive
21 | CNc1ccccc1C(=O)OC | inactive |  | inactive
22 | Cc1occc1SSc1ccoc1C | inactive |  | inactive
23 | CC=Cc1ccc(OC)cc1 | inactive |  | inactive
24 | CC(C)=C1CCC(C)CC1=O (stereo not drawn) | inactive |  | inactive
25 | CC1(C)CC(=O)CC(=O)C1 | inactive |  | inactive

Row | Structure (SMILES) | odorant receptor agonist call [1] | odorant receptor agonist call [2] | odorant receptor agonist call [3]
26 | CC(=O)OC1(C)CCC23CC1C(C)(C)C2CCC3C (stereo not drawn) | active |  | inactive
27 | C=C(CC)CCCC(C)(C)O | inactive |  | inactive
28 | O=C(O)CCCCCBr | inactive |  | inactive
29 | CC(=O)C1(C)CC2=C(CCCC2(C)C)CC1C (stereo not drawn) | inactive |  | inactive
30 | CCC=CCCC=CC=O | inactive |  | inactive
31 | OCCc1ccccc1 | inactive |  | inactive
32 | Cc1ccccc1OC(=O)C(C)C | inactive |  | inactive
33 | CCC(C)O (stereo not drawn) | inactive |  | inactive
34 | CCCCCC(C)O (stereo not drawn) | inactive |  | inactive
35 | CC1CCC(C(C)C)C(=O)C1 (stereo not drawn) | inactive |  | inactive
36 | C=C(C)C1CCC2(C)OC2C1 (stereo not drawn) | inactive |  | inactive
37 | O=C(O)CCCCCCCCC(=O)O | inactive |  | inactive
38 | CCCCCCCCCCOC(C)=O | inactive |  | inactive
39 | CC(=O)OCc1ccc2c(c1)OCO2 | inactive |  | inactive
40 | Cc1ccc(C(C)C)c(O)c1 | inactive |  | inactive
41 | Cc1ccc2c(c1)OCC(=O)CO2 | inactive |  | inactive
42 | O=C(O)C1CCC1 | inactive |  | inactive
43 | CCCCCCCCOC=O | inactive |  | inactive
44 | Cc1ccc(OC(=O)C(C)C)cc1 | inactive |  | inactive
45 | CC(C)=CCCC(C)=CCOC(=O)C(C)C | inactive |  | inactive
46 | CCCCCCC(C)O (stereo not drawn) | inactive |  | inactive
47 | CCC=CCCCCC=O | inactive |  | inactive
48 | CCCCCC(C=O)=Cc1ccccc1 | inactive |  | inactive
49 | CCOC(=O)CC(C)C | inactive |  | inactive
50 | C=CC(C)=CCC=C(C)CCC=C(C)C | inactive |  | inactive
